Test results published in publication PMC2225856 (The Journal of General Physiology, 1970).
Where two headings read alike, the source gives them in different places. Bridge positions count the residues as written; N and C are the ends. Ends that are not written are not given here.

How the values were obtained:
[1] = test system: toad urinary bladder; assay: Hydroosmotic response of the toad urinary bladder; format: cell-based, Bufo marinus; settings: serosal bath, concentrations as high as 2.86 X 10^-6 M
Outline: (§1)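 Bufo marinus, 150-250 g, both sexes, kept on moist peat moss and pithed. Bentley sac hemibladders filled with dilute Ringer were preincubated 2 h in stirred full-strength Ringer, then moved to the challenge bath. Water loss was read as sac weight loss at 30 min intervals; sacs were emptied, refilled with fresh dilute Ringer and placed in a fresh bath after each weighing.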

[2] = test system: toad urinary bladder; assay: Noncompetitive antagonism of the hydroosmotic response; format: cell-based, Bufo marinus
Outline: as §1

[3] = test system: toad urinary bladder; settings: note added in proof; ref Chiu, P.J.S. and W.H. Sawyer. 1970; cited from earlier work
[4] = test system: toad urinary bladder; settings: cited from earlier work; for pD2 of reference agonist: Table II, ± SEM
[5] = calculated on the basis of earlier data, ref Eggena et al. (18)

With `CCCCC[C@H](O)/C=C/[C@H]1[C@H](O)CC(=O)[C@@H]1CCCCCCC(=O)O` [PGE1, prostaglandin E1] the “Hydroosmotic activity per se (bladder permeability to water)” value [1] was “did not increase the bladder permeability to water”, the “Effect on response to oxytocin-theophylline combination” value ([2]; 2.9 X 10^-7 M PGE1, 1 X 10^-9 M oxytocin + 4 X 10^-3 M theophylline, eight experiments) was “reduced by PGE1 to almost basal levels” and the “Effect on response to cyclic AMP-theophylline combination” value ([2]; 2.9 X 10^-7 M PGE1, 2.5 X 10^-3 M cyclic AMP + 4 X 10^-3 M theophylline, eight experiments) was “only minimally”. The “Maximal response to dibutyryl cyclic AMP in the presence of PGE1” value ([2]; 2.9 X 10^-7 M PGE1, fraction of maximal response (0.80 without PGE1), ± SEM) was 0.72, the “Maximal response to theophylline in the presence of PGE1” value ([2]; fraction of maximal response (0.78 without PGE1), ± SEM) was 0.10 and the “Diminution in the maximal response to oxytocin in the presence of PGE1, average” value ([2]; fraction of maximal response, ± 0.10, considerable variation) was 0.77.
In the case of “[4-leucine]-oxytocin (CYILNCPLG; ends and bridges not checked; cysteine pairing not given here; UniProt P01178 20-28, looked up, variant Q4L)”, the “Inhibition of the hydroosmotic action of [8-arginine]-vasopressin and [8-arginine]-vasotocin” value [3] is given as “competitively in- hibits”.
For oxytocin, the “pD2 of reference agonist” value [4, 5] is listed as 8.63 and the Maximal hydroosmotic response [4] is listed as 100%.
For “[8-arginine]-vasopressin (CYFQNCPRG-NH2; disulfide 1-6; UniProt P01185 20-28, looked up)”, the “pD2 of reference agonist” value [4, 5] is listed as 9.40.
In the case of [5-ornithine]-oxytocin, the “pD2 of reference agonist” value ([4]; ref Havran et al. (22)) is given as 4.92.
